Screening data from PubChem.
Only some compounds are listed: those with a hit (about 3.5% of all), similar ones and a draw of the others.
MrgX1 antagonist – blocks BAM8-22 activation of human MrgX1 receptor; Q96LB2; MRGX1-HEK293 calcium flux, Fluo-4, BAM8-22 antagonism; hits give low values; B-score at 10 µM; hit rate 1.3% among 310,000;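 active means calcium-response B-score plate-corrected more than 3 library SD below zero, starting fluorescence within 5 deviations, no agonist response on first addition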;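 further: peak minus trough fluorescence over baseline after final BAM8-22 challenge near maximal dose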
Target sequence (Q96LB2 whole entry, looked up): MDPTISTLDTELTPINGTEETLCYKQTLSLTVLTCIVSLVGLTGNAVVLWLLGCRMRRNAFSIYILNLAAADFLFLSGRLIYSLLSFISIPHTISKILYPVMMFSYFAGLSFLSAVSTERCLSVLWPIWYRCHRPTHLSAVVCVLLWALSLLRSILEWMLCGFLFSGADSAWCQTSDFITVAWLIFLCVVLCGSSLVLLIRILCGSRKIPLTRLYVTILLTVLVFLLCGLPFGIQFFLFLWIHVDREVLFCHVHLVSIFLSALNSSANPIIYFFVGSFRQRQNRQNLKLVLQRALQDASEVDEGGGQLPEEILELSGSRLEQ
RGS4 pot – potentiators or activators of RGS4; HEK293 M3R/inducible RGS4, carbachol calcium flux Fluo4; hits give low values; hit rate 0.92% among 310,000; B-score at 10 µM; AID 463111;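 active means B-score of the integrated calcium signal more than 4 SD below the library mean, with starting fluorescence not abnormally high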;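 further: negative B-score means reduced calcium response which marks RGS4 activation or potentiation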
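test system = M3R-expressing HEK293 line, RGS4 induced by doxycycline | probe or stimulus = carbachol at ECmax as muscarinic agonist stimulus | timing = dye loading 30 min 37 °C, buffer rest 30 min RT | signal = calcium dye Fluo4 fluorescence | evaluation = B score from integrated fluorescence ratio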
MrgX1 ag – agonists of human MrgX1 receptor | Q96LB2 | MrgX1-HEK293 cells, Fluo-4 calcium fluorescence, agonist mode; hits give high values | B-score at 10 µM | hit rate 0.44% among 310,000 | AID 588627;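 active means calcium response B-score plate-corrected fluorescence ratio at least 3 library SD, with starting fluorescence B-score inside 5 SD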
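Assay system: stable human MrgX1 HEK293 cell line. Quantity: 15,000 cells per well. Schedule: cells plated overnight, dye loaded 0.5 h 37 °C, 0.5 h room temperature. Detection: Fluo-4 NW calcium-flux fluorescence, kinetic read. Read-out basis: peak-minus-minimum fluorescence over baseline, converted to B scores. Control set: positive and negative control wells on each plate.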
RGS4 inh – inhibitors of human RGS4. P49798. HEK293 M3R/RGS4 inducible, Fluo-4 calcium flux; hits give high values; triggered by carbachol at its EC20. B-score at 10 µM. hit rate 0.45% among 310,000;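 active means B-score, a plate-corrected calcium signal, over three deviations above library mean, with baseline fluorescence within five deviations of library mean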;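 further: RGS4 expression induced by doxycycline in cells with stable M3 receptor; B-score is computed from the integrated fluorescence ratio over baseline after carbachol; higher B-score means a larger calcium signal and so more RGS4 inhibition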
Target sequence (P49798 whole entry, looked up): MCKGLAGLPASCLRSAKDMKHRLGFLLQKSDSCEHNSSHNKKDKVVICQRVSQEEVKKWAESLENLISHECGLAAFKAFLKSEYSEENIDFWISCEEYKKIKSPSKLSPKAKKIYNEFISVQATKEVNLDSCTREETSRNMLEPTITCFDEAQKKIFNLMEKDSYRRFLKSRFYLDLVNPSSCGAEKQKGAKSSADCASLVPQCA
MrgX1 allo act – human MrgX1 positive allosteric modulation, primary screen | B-score at 10 µM | MrgX1-HEK293, Fluo-4 calcium flux, FDSS; hits give high values | hit rate 0.63% among 310,000 | Q96LB2;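 active means plate-corrected calcium response at least 3 library SD above typical, normal starting fluorescence, not activating the receptor alone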;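 further: compound read alongside a low EC10 to EC30 dose of BAM8-22 agonist; peak minus trough fluorescence over baseline measured at the second addition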
Active calls of the source: *; i = inactive; . = not tested or not shown.

SMILES | MrgX1 antagonist | RGS4 pot | MrgX1 ag | RGS4 inh | MrgX1 allo act
CCSc1nnc(NC(=O)COc2ccccc2[N+](=O)[O-])s1 | i | i | i | i | 8.61*
CCn1c(SCC(=O)OC)nc2sc3c(c2c1=O)CC(C)(C)OC3 | i | i | i | i | i
Cc1cccc(C(=O)Nc2ccc(C(=O)N/N=C/c3ccco3)cc2)c1 | i | i | i | i | i
Cc1ccccc1/C=C/c1nc2ccccc2c(=O)n1Cc1ccccc1 | i | -7.4* | i | i | i
CC(=O)OC(C[N+]1(C)CCCCCC1)c1ccccc1 (configuration not stated) | i | -7.01* | i | i | i
COc1ccc(Nc2nnc(SC(C(=O)Nc3ccc(OC)c(Cl)c3)c3ccccc3)s2)cc1 (configuration not stated) | i | i | i | i | 15.7*
Cc1ccnc(NC(=O)CSc2ccc3c(c2)OCCO3)c1 | i | -7.34* | i | i | i
COc1cc(N=c2ssnc2Cl)c(OC)cc1Cl | i | i | 40.2* | i | i
Oc1ccc2n[nH]nc2c1 | i | i | i | i | i
CCOC(=O)c1cnn(-c2cccc(Cl)c2)c1N | i | i | i | i | i
O=C(CCNS(=O)(=O)c1ccc(Br)cc1)NC1CCCCC1 | i | i | i | i | i
CC(C)c1ccc(OCC(=O)NNC(=S)NC(=O)c2ccco2)c(Br)c1 | i | -9.53* | i | i | i
Cc1c(Br)c([N+](=O)[O-])nn1C(C)C(=O)NCc1cccs1 (configuration not stated) | i | i | i | i | i
COc1ccc(NC(=O)CN(C)C(=O)CCCSc2nc3ccccc3[nH]2)cc1 | i | i | i | i | i
O=C(O)CC1(c2ccc(F)cc2)C2CC3CC(C2)CC1C3 (configuration not stated) | -6.69* | i | i | i | i
CCOc1ccc(-c2[nH]ncc2-c2ccc(Cl)cc2)c(O)c1 | -13.2* | i | i | i | 12.7*
CC[C@H]1OC(=O)[C@H](C)[C@@H](O[C@H]2C[C@@](C)(OC)[C@@H](O)[C@H](C)O2)[C@H](C)[C@@H](O[C@@H]2O[C@H](C)C[C@H](N(C)C)[C@H]2O)[C@](C)(O)C[C@@H](C)C(=O)[C@H](C)[C@@H](O)[C@]1(C)O | i | i | i | i | i
COc1ccc(-c2ccc3oc(-c4ccc(OC)cc4)c(C#CCO)c3c2)cc1 | i | i | i | i | i
O=C(N/N=C/c1c[nH]c2ccccc12)c1ccc2c(c1)OCCO2 | i | i | i | i | i
CCc1ccc(OCC(=O)NNC(=S)NC(=O)C2CC2)c(Br)c1 | i | i | i | i | i
Cc1ccc(CNC(=O)c2oc3ccc(S(=O)(=O)N4CCC5(CC4)OCCO5)cc3c2C)cc1 | i | -8.39* | i | i | i
CC1(c2ccc(OC(F)F)cc2)NC(=O)N(CC(=O)Nc2ccc(OC(F)F)cc2)C1=O (configuration not stated) | -12.4* | i | i | i | i
COc1ccc(Br)c(C(=O)NNC(=O)c2ccc(NS(=O)(=O)c3cccs3)cc2)c1 | i | i | i | i | i
COC(=O)c1cc2c(=O)c3ccccc3oc2nc1C | i | i | i | i | i
Cc1cc(Cl)ccc1OCC(=O)NN1C(=O)C2C3C=CC(C3)C2C1=O (configuration not stated) | -6.12* | i | i | i | i
SMILES | MrgX1 antagonist | RGS4 pot | MrgX1 ag | RGS4 inh | MrgX1 allo act
O=C(O)COc1ccccc1/C=N/NC(=O)CSc1nnc(SCc2cccc3ccccc23)s1 | i | i | i | i | i
CN(C)S(=O)(=O)c1cccc(C(=O)OCC(=O)Nc2sccc2C(N)=O)c1 | -4.97* | i | i | i | i
CCc1ccc(-c2nc(CSCC(=O)N3CCN(c4ccccn4)CC3)c(C)o2)cc1 | -7.1* | i | i | i | i
C=CCN1C=C2C(=O)C(C)(OC(=O)c3ccco3)C(=O)C(C=C)=C2C=C1C1CC1 (configuration not stated) | i | i | i | i | i
CCOP(=O)(OCC)C(NC(=O)Nc1ccccc1)c1ccccc1 (configuration not stated) | -4.78* | i | i | i | i
CN(C)c1ccc(NC(=O)C[n+]2ccccc2)cc1 | i | i | i | i | i
CN1/C(=C/C2CC(=O)N(c3cccc4ccccc34)C2=O)C(C)(C)c2ccccc21 (configuration not stated) | i | i | i | i | i
Cc1ccc(C2CC(=O)NC(SCc3ccccc3)=C2C#N)o1 (configuration not stated) | i | i | 29.6* | i | i
CCCN(CC(=O)Nc1ccccc1C)C(=O)c1ccc(C)c(S(=O)(=O)N2CCCCC2)c1 | -5.45* | i | i | i | i
COc1cc(/C=N/NC(=O)Cc2ccc(Br)cc2)cc(OC)c1O | i | i | i | i | 7.49*
O=[N+]([O-])c1cccc(NC(=S)Nc2nc(-c3ccccc3Cl)cs2)c1 | i | i | i | i | i
O=S(=O)(CCSc1ccccn1)c1nc2ccccc2s1 | i | i | 34.1* | i | i
O=C(Nc1nnc(S(=O)(=O)Nc2ccccc2)s1)C1CCCCC1 | i | i | i | i | i
O=C(CSCc1ccccc1)N1CCN(c2ccc(F)cc2)CC1 | i | i | i | i | i
Cc1cc(NC(=S)Nc2ccccc2)ccc1Br | i | i | i | i | i
CCCCCCCCCCOC(=O)C[N+](C)(C)C/C=C(/C)Cl | -5.33* | i | i | i | i
CCOC(=O)c1c(C)[nH]c(C)c1C(=O)CSc1nc2ccccc2c(=O)n1-c1ccccc1C | i | i | i | i | i
Cc1ccc(SCc2cc(-c3ccc(Cl)cc3)on2)cc1 | i | -7.58* | i | i | i
O=C(O)c1ccc2c(c1)OCCCO2 | i | i | i | i | i
CCN(CC)c1ccc(/C=N/N=C(N)N)c(O)c1 | -5.53* | i | i | i | 7.75*
COc1cccc(NC(=O)NNC(=O)c2ccc3c(c2)NC(=O)C(C)(C)O3)c1 | i | i | i | i | i
CCOC(=O)CC1C(=O)NCCN1C(=O)c1ccc(Cl)cc1Cl (configuration not stated) | i | i | i | i | i
